Reference: ChEMBL document CHEMBL3352166, “Structure-guided design and development of novel benzimidazole class of compounds targeting DNA gyraseB enzyme of Staphylococcus aureus” (Bioorg Med Chem, 2014)
In brackets after ≈: the same amount, converted by molar mass.

Assays:
DNA gyrase = DNA gyrase (Staphylococcus aureus, UniProt P0A0K8+P20831); test: Inhibition of Staphylococcus aureus DNA gyrase-mediated supercoiling of relaxed DNA using pBR 322 as substrate by agarose gel electrophoresis analysis; type: protein-complex assay
DNA gyrase subunit B = DNA gyrase subunit B (Staphylococcus aureus, UniProt P0A0K8); test: Inhibition of Staphylococcus aureus DNA gyrase B ATPase activity
Staphylococcus aureus [1] = test: Inhibition of biofilm formation in methicillin-resistant Staphylococcus aureus MTCC 96 after 24 hr incubation by tissue culture plate method; details: MTCC 96, 24 h
Staphylococcus aureus [2] = test: Antimicrobial activity against Staphylococcus aureus MTCC 3160 after 16 to 24 hrs by agar dilution method; type: functional
How it was run: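 MIC by agar dilution per CLSI on Mueller-Hinton agar. Overnight colonies were suspended to about 10^6 cfu/mL, and 1 mL was added to 19 mL medium. Compounds were made up in 0.9% saline and tested over about 10 doubling dilutions, 100 µM to 0.1 µM. Plates ran 16-20 h at 35 °C in ambient air. MIC was the lowest concentration preventing visible growth.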

Staphylococcus aureus [3] = test: Antimicrobial activity against methicillin-resistant Staphylococcus aureus MTCC 96 after 16 to 24 hrs by agar dilution method; type: functional
How it was run: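 Agar dilution per CLSI guidelines on Mueller-Hinton agar. Overnight colonies suspended to about 10^6 cfu/mL, and 1 mL added to 19 mL medium. Stocks in 0.9% saline, tested over about 10 doubling dilutions from 100 µM to 0.1 µM. Plates incubated at 35 °C in ambient air for 16-20 h. MIC taken as the lowest concentration preventing visible growth.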

[4] = Cytotoxicity against human HEK293 cells assessed as reduction in cell viability at 100 uM after 72 hrs by MTT assay; type: cell-based; details: read-out: INH
How it was run: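 HEK-293 cells were seeded at 5000 per well and left 24 h, then washed. They were exposed to 100 µM in RPMI + 5% FBS + 1% penicillin/streptomycin, with final DMSO ≤0.5%, for 72 h at 37 °C in 5% CO2. DMSO-treated cultures served as controls. Viability was read by MTT at 570 nm, in triplicate, as percentage inhibition.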

Danio rerio [5] = organism: Danio rerio; test: Cardiotoxicity in zebra fish assessed as AV ratio up to 30 uM; type: organism-based; details: zebrafish, in vivo
How it was run: (§1)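 Zebrafish larvae at 3 dpf were dosed in 24-well plates, 5 embryos per well, in 0.1% DMSO vehicle at 1–30 µM for 4 h at 28 °C. Terfenadine 20 µM was the positive control. Atrial and ventricular beats were watched by light microscopy, timing 30 beats and averaging 5 embryos per well. Results are mean ± SEM, with significance versus control.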

Staphylococcus aureus [6] = test: Antimicrobial activity against Staphylococcus aureus infected in CD1 mouse assessed as animal protection at 25 mg/kg, iv treated 4 hrs after infection measured 24 hrs post infection
Staphylococcus aureus [7] = test: Antimicrobial activity against Staphylococcus aureus infected in CD1 mouse assessed as animal protection at 5 mg/kg, iv treated 4 hrs after infection measured 24 hrs post infection; type: functional
How it was run: (§2)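 Female CD-1 mice (20–25 g, ten per group) were infected intraperitoneally with 3 × 10^7 cfu/mouse, slightly above LD100. Test compound was given iv at 5, 10 or 25 mg/kg at infection and 4 h post infection. Vancomycin at 5 mg/kg served as comparator. Survival was scored 24 h post infection.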

Danio rerio [8] = organism: Danio rerio; test: Cardiotoxicity in zebra fish assessed as change in heart rate up to 30 uM; type: toxicity, organism-based; details: zebrafish, in vivo; how it was run: as §1
Staphylococcus aureus [9] = test: Antimicrobial activity against Staphylococcus aureus infected in CD1 mouse assessed as animal protection at 10 mg/kg, iv treated 4 hrs after infection measured 24 hrs post infection; type: functional; how it was run: as §2

Sequence of DNA gyrase (P0A0K8 whole entry): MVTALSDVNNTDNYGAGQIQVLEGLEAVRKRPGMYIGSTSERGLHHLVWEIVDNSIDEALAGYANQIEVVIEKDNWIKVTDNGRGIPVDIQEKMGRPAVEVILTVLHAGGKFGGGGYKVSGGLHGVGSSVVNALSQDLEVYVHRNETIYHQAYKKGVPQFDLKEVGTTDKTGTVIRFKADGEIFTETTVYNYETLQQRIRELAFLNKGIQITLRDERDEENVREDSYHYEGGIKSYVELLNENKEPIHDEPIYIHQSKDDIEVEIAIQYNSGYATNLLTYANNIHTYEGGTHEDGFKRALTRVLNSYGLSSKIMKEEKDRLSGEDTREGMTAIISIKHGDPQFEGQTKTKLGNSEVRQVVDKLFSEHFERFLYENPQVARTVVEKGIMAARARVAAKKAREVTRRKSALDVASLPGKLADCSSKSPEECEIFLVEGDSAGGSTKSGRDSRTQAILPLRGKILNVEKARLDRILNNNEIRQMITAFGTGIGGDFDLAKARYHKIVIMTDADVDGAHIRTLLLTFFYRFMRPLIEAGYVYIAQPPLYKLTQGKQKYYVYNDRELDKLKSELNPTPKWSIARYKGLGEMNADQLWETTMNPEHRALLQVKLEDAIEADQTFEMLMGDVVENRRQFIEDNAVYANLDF
Sequence of DNA gyrase (P20831 whole entry): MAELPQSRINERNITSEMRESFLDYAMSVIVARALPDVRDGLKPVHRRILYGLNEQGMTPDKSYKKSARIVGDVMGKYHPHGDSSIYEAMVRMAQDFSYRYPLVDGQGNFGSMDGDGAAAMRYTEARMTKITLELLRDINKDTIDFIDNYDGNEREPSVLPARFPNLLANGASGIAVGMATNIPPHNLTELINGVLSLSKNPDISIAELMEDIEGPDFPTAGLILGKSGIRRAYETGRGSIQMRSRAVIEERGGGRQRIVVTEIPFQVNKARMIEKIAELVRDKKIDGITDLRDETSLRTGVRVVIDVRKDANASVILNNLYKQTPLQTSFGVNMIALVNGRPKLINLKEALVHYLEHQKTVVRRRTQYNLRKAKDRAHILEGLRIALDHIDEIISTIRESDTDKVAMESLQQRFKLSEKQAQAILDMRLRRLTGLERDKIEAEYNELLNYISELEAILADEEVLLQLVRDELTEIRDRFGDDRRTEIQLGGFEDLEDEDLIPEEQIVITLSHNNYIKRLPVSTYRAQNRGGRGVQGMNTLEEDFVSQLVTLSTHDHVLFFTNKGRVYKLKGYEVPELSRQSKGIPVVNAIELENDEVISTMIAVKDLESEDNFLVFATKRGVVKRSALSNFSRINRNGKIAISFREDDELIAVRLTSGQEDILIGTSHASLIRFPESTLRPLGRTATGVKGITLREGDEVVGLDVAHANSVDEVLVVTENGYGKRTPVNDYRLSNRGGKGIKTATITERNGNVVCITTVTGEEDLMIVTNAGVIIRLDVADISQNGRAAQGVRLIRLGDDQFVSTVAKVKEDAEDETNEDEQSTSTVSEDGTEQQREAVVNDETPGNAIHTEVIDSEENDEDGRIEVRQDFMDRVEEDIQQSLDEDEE
Sequence of DNA gyrase subunit B (P0A0K8 whole entry): as the sequence (P0A0K8 whole entry) above

Compound	IC50 (DNA gyrase) [µM]	IC50 (DNA gyrase subunit B) [µM]	IC50 (Staphylococcus aureus [1]) [µM]	MIC (Staphylococcus aureus [2]) [µM]	MIC (Staphylococcus aureus [3]) [µM]	cytotoxicity at 72 h, 100 µM [4] [%]	Activity (Danio rerio [5])	Activity (Staphylococcus aureus [6]) [%]	Activity (Staphylococcus aureus [7]) [%]	Activity (Danio rerio [8])	Activity (Staphylococcus aureus [9]) [%]
O=C(O)CSCC(=O)Nc1ccc(-c2nc3cc([N+](=O)[O-])ccc3[nH]2)cc1	2.1	3.13	10.3	8.09 (≈ 3.12 µg/mL)	17 (≈ 6.56 µg/mL)	25.2	–	–	–	–	–
O=C(O)CCCC(=O)Nc1ccc(-c2nc3cc(F)ccc3[nH]2)cc1	1.13	1.32	9.63	4.57 (≈ 1.56 µg/mL)	9.15 (≈ 3.12 µg/mL)	7.59	Non-toxic	100	60	Non-toxic	80
O=C(O)COCC(=O)Nc1ccc(-c2nc3cc(Cl)ccc3[nH]2)cc1	12.5	15.3	71.2	34.7 (≈ 12.5 µg/mL)	69.5 (≈ 25 µg/mL)	29.7	–	–	–	–	–
O=C(O)CSCC(=O)Nc1ccc(-c2nc3cc(Cl)ccc3[nH]2)cc1	12.1	13.8	9.72	4.15 (≈ 1.56 µg/mL)	4.15 (≈ 1.56 µg/mL)	23	–	–	–	–	–
O=C(O)COCC(=O)Nc1ccc(-c2nc3cc([N+](=O)[O-])ccc3[nH]2)cc1	5.8	8.51	83.2	33.8 (≈ 12.5 µg/mL)	47 (≈ 17.4 µg/mL)	31.3	–	–	–	–	–
COc1ccc2[nH]c(-c3ccc(NC(=O)COCC(=O)O)cc3)nc2c1	3.06	4.34	31.7	17.6 (≈ 6.25 µg/mL)	17.6 (≈ 6.25 µg/mL)	23.3	–	–	–	–	–
COc1ccc2[nH]c(-c3ccc(NC(=O)CSCC(=O)O)cc3)nc2c1	16	9.31	> 100	67.3 (≈ 25 µg/mL)	67.3 (≈ 25 µg/mL)	22.6	–	–	–	–	–
O=C(O)COCC(=O)Nc1ccc(-c2nc3cccnc3[nH]2)cc1	4.7	6.93	82.5	19.1 (≈ 6.25 µg/mL)	38.3 (≈ 12.5 µg/mL)	38.7	–	–	–	–	–
O=C(O)CSCC(=O)Nc1ccc(-c2nc3cccnc3[nH]2)cc1	1.7	2.31	11.3	4.55 (≈ 1.56 µg/mL)	9.12 (≈ 3.12 µg/mL)	31.9	–	–	–	–	–
